In ChEMBL document CHEMBL1123849, “Synthesis and binding affinities of analogues of cholecystokinin-(30-33) as probes for central nervous system cholecystokinin receptors” (J Med Chem, 1987):
Square brackets hold non-standard residues; d marks the D form. Peptide text beside a SMILES is read from it. * marks the point of attachment. sY = N[C@@H](Cc1ccc(OS(=O)(=O)O)cc1)C(=O)O; Boc = CC(C)(C)OC(=O)*

Target: T1, Cholecystokinin receptor (Mus musculus, UniProt O08786+P56481)
T1 sequence (O08786 whole entry): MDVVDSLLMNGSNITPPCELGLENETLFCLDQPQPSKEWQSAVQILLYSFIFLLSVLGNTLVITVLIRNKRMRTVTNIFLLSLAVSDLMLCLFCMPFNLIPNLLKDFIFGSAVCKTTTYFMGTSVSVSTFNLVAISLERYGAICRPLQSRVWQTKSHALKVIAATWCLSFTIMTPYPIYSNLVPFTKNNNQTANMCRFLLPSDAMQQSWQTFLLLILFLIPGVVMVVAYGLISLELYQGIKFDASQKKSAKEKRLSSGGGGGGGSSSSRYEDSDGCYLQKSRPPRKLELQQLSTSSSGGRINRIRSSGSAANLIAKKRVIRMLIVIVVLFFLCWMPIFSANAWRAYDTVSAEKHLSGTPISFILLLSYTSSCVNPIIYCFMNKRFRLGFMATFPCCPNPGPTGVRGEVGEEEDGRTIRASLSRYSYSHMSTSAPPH
T1 sequence (P56481 whole entry): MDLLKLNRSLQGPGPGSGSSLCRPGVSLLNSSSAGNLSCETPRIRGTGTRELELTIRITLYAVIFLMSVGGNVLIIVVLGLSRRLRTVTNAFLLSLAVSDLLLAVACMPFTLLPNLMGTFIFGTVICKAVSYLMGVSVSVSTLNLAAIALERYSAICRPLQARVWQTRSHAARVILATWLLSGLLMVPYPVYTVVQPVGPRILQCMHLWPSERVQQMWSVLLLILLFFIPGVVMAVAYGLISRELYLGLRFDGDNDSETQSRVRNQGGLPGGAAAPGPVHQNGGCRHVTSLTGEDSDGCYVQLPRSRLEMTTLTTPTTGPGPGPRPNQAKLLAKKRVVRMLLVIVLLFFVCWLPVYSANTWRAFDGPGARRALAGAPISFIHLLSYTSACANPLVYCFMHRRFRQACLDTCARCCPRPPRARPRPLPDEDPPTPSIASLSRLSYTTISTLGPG
Experiment: Displacement of [3H]pentagastrin from Cholecystokinin receptor of mouse cerebral cortex
Type: tissue-based
Summary of the method: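 Radioligand was [3H]-Boc-β-alanyl-CCK-30-33 (pentagastrin), displaced from central CCK receptors in homogenized mouse cerebral cortex.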

| Structure (SMILES) | Ki [nM] |
| --- | --- |
| CC(C)(C)OC(=O)N[C@@H](Cc1c[nH]c2ccccc12)C(=O)NCCC(=O)NC(Cc1ccccc1)C(N)=O (stereo partly specified) | 45000 |
| CC(C)(C)OC(=O)N[C@@H](Cc1c[nH]c2ccccc12)C(=O)NCC(=O)N[C@@H](Cc1ccccc1)C(N)=O (Boc-Trp-Gly-Phe-NH2) | 11000 |
| CSCC[C@H](N)C(=O)N[C@@H](CC(=O)O)C(=O)N[C@@H](Cc1ccccc1)C(N)=O (H-Met-Asp-Phe-NH2) | 100000 |
| CSCC[C@H](NC(=O)[C@H](Cc1c[nH]c2ccccc12)NC(=O)CNC(=O)[C@H](CCSC)NC(=O)[C@@H](N)Cc1ccc(OS(=O)(=O)O)cc1)C(=O)N[C@@H](CC(=O)O)C(=O)N[C@@H](Cc1ccccc1)C(N)=O (H-[sY]MGWMDF-NH2) | 2 |
| CSCC[C@H](NC(=O)[C@H](Cc1ccc(OS(=O)(=O)O)cc1)NC(=O)[C@@H](N)CC(=O)O)C(=O)NCC(=O)N[C@@H](Cc1c[nH]c2ccccc12)C(=O)N[C@@H](CCSC)C(=O)N[C@@H](CC(=O)O)C(=O)N[C@@H](Cc1ccccc1)C(N)=O (stereo in doubt; 1) [SINCALIDE] | 3 |
| CSCC[C@H](NC(=O)[C@H](Cc1ccc(OS(=O)(=O)O)cc1)NC(=O)[C@@H](N)CC(=O)O)C(=O)NCC(=O)N[C@@H](Cc1c[nH]c2ccccc12)C(=O)N[C@@H](CCSC)C(=O)N[C@@H](CC(=O)O)C(=O)N[C@@H](Cc1ccccc1)C(N)=O (stereo in doubt; 2) [SINCALIDE] | 180 |
| CSCC[C@H](NC(=O)[C@@H](N)Cc1c[nH]c2ccccc12)C(=O)N[C@@H](CC(=O)O)C(=O)N[C@@H](Cc1ccccc1)C(N)=O [TETRAGASTRIN] | 3 |

Second part, the molecule after the results:

| Ki [nM] | Structure (SMILES) |
| --- | --- |
| 1.8 | CSCC[C@H](NC(=O)[C@H](Cc1c[nH]c2ccccc12)NC(=O)OC(C)(C)C)C(=O)N[C@@H](CC(=O)O)C(=O)N[C@@H](Cc1ccccc1)C(N)=O |
| 1600 | CC(C)(C)OC(=O)N[C@@H](Cc1c[nH]c2ccccc12)C(=O)NCC(=O)N[C@@H](CC(=O)O)C(=O)N[C@@H](Cc1ccccc1)C(N)=O (Boc-WGDF-NH2) |
| 24000 | CSCC[C@H](NC(=O)[C@H](Cc1c[nH]c2ccccc12)NC(=O)OC(C)(C)C)C(=O)NCC(=O)N[C@@H](Cc1ccccc1)C(N)=O (Boc-WMGF-NH2) |
| 0.6 | CSCC[C@H](NC(=O)[C@H](Cc1c[nH]c2ccccc12)NC(=O)CCNC(=O)OC(C)(C)C)C(=O)N[C@@H](CC(=O)O)C(=O)N[C@@H](Cc1ccccc1)C(N)=O [PENTAGASTRIN] |
